Data: ChEMBL document CHEMBL4145466, “Design, synthesis, and biological evaluation of novel combretastatin A-4 thio derivatives as microtubule targeting agents” (Eur J Med Chem, 2018)
The source made the active and inactive calls. No cut-off for these calls is given here.

Tests used:
A-431 [1] = assay: Induction of apoptosis in human A431 cells after 24 hrs by FITC Annexin V/propidium iodide staining-based FACScan flow cytometric analysis; assay type: functional, cell-based
In short: (§1)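 After 24 h of compound exposure, 1 × 10^6 cells were labelled with annexin V-FITC and PI for 15 min at 25 °C in the dark. They were read on a FACScan with 488 nm excitation, detecting FITC at 525 nm and PI at 620 nm. Results are mean ± SD of three independent experiments, with Dunnett's test against control.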

HeLa [2] = assay: Cytotoxicity against human HeLa cells after 48 hrs by MTT assay; assay type: functional, cell-based
In short: (§2)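 Cells in DMEM with 10% FBS were plated at 2 × 10^4 per well and left overnight, then treated for 48 h at 0.6–20 µM (six concentrations) from 10 mM DMSO stocks. MTT was added for 2 h, and formazan was dissolved in DMSO and read at 570 nm. Viability was expressed as % of control, with IC50 taken from dose-response curves. Results are mean ± SD of three independent experiments.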

[3] = Cytotoxicity against human CCD39Lu cells after 48 hrs by MTT assay; assay type: cell-based; in short: as §2
SK-OV-3 [4] = assay: Induction of apoptosis in human SKOV3 cells assessed as increase in histone-associated DNA fragments in oligonucleosomes at 0.1 uM after 24 hrs by ELISA; assay type: functional, cell-based
In short: (§3)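 Cells (2 × 10^4) were incubated for 24 h at 0.1, 0.5 or 1 µM, lysed and centrifuged. Supernatants went onto a streptavidin plate with anti-histone-biotin and anti-DNA-peroxidase for 2 h, followed by ABTS for 30 min and a reading at 405 nm. Nucleosome content was expressed as an enrichment factor, as mean ± SD of three experiments.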

HaCaT [5] = assay: Cytotoxicity against human HaCaT cells after 48 hrs by MTT assay; assay type: cell-based; in short: as §2
MDA-MB-231 [6] = assay: Induction of apoptosis in human MDA-MB-231 cells after 24 hrs by FITC Annexin V/propidium iodide staining-based FACScan flow cytometric analysis; assay type: functional, cell-based; in short: as §1
Tubulin [7] = assay: Inhibition of tubulin polymerization in human HaCaT cells assessed as micronuclei formation at 1 uM after 24 hrs by Hoechst 33258/FITC staining-based […]; assay type: cell-based
In short: (§4)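 Cells seeded at 12.5 × 10^4 per well and exposed to 1 µM compound for 24 h. Nuclei were stained with Hoechst 33258 (10 µg/mL, 30 min, 37 °C), then fixed in 4% formaldehyde/PBS (15 min, RT). Cells were permeabilized with 1% Triton X-100, blocked with 2% BSA/PBS for 1 h, and incubated with anti-α-tubulin-FITC (1:50) overnight at 4 °C. Imaged by fluorescence microscopy.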

SK-OV-3 [8] = assay: Induction of apoptosis in human SKOV3 cells assessed as increase in histone-associated DNA fragments in mononucleosomes at 0.1 uM after 24 hrs by ELISA; assay type: functional, cell-based; in short: as §3
[9] = Inhibition of porcine tubulin polymerization after 1 hr by spectrophotometric analysis; set-up: species or system Sus scrofa
In short: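 Polymerization was started by shifting from 4 °C to 37 °C, and absorbance was followed at 37 °C for 60 min. The vehicle served as control.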

HeLa [10] = assay: Induction of apoptosis in human HeLa cells assessed as increase in histone-associated DNA fragments in mononucleosomes at 0.1 uM after 24 hrs by ELISA; assay type: functional, cell-based; in short: as §3
HaCaT [11] = assay: Induction of apoptosis in human HaCaT cells assessed as increase in histone-associated DNA fragments in oligonucleosomes at 0.1 uM after 24 hrs by ELISA; assay type: cell-based
In short: (§5)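 HaCaT cells (2 × 10^4), grown in DMEM with 10% FBS, penicillin/streptomycin and 2 mM L-glutamine, exposed to compound (DMSO stock) for 24 h. Cells lysed, supernatant taken after centrifugation and incubated 2 h on a streptavidin-coated plate with anti-histone-biotin and anti-DNA-peroxidase. ABTS added for 30 min, A405 read. Output is enrichment factor vs control, mean ± SD of three independent experiments.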

HaCaT [12] = assay: Cell cycle arrest in human HaCaT cells assessed as accumulation of cells at G2/M phase at 0.1 to 1 uM after 24 hrs by propidium iodide staining-based FACS analysis
In short: (§6)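 Cells were seeded at 5 × 10^5 per well in DMEM with 10% FBS and left overnight, then exposed to 0.1, 0.5 or 1 µM for 24 h. DMSO served as the negative control and 50 nM camptothecin as the positive control. Cells were trypsinized, fixed in 70% ethanol for 30 min at 4 °C, stained with 50 µg/mL PI plus 100 µg/mL RNase A for 30 min in the dark, and analysed by flow cytometry. Results are mean ± SD of three experiments, compared by ANOVA with Dunnett's test.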

MCF7 [13] = assay: Induction of apoptosis in human MCF7 cells assessed as increase in histone-associated DNA fragments in mononucleosomes at 0.1 uM after 24 hrs by ELISA; assay type: functional, cell-based; in short: as §3
A-431 [14] = assay: Induction of apoptosis in human A431 cells assessed as increase in histone-associated DNA fragments in oligonucleosomes at 0.1 uM after 24 hrs by ELISA; assay type: functional, cell-based; in short: as §3
MCF7 [15] = assay: Induction of apoptosis in human MCF7 cells after 24 hrs by FITC Annexin V/propidium iodide staining-based FACScan flow cytometric analysis; assay type: functional, cell-based; in short: as §1
HeLa [16] = assay: Induction of apoptosis in human HeLa cells after 24 hrs by FITC Annexin V/propidium iodide staining-based FACScan flow cytometric analysis; assay type: functional, cell-based; in short: as §1
Tubulin [17] = assay: Inhibition of tubulin polymerization in human HaCaT cells assessed as perturbation in cytoskeleton structure at 1 uM after 24 hrs by Hoechst 33258/FITC staining-based […]; assay type: cell-based; in short: as §4
A-431 [18] = assay: Cytotoxicity against human A431 cells after 48 hrs by MTT assay; assay type: functional, cell-based; conditions: A-431, 48 h; in short: as §2
Tubulin [19] = assay: Inhibition of tubulin polymerization in human HaCaT cells assessed as micronuclei formation at 1 uM after 24 hrs by ELISA; assay type: cell-based
A-431 [20] = assay: Cell cycle arrest in human A431 cells assessed as accumulation of cells at G2/M phase at 0.1 to 1 uM after 24 hrs by propidium iodide staining-based FACS analysis; assay type: functional; in short: as §6
MCF7 [21] = assay: Cell cycle arrest in human MCF7 cells assessed as accumulation of cells at G2/M phase at 0.1 to 1 uM after 24 hrs by propidium iodide staining-based FACS analysis; assay type: functional; in short: as §6
SK-OV-3 [22] = assay: Induction of apoptosis in human SKOV3 cells after 24 hrs by FITC Annexin V/propidium iodide staining-based FACScan flow cytometric analysis; assay type: functional, cell-based; in short: as §1
MDA-MB-231 [23] = assay: Induction of apoptosis in human MDA-MB-231 cells assessed as increase in histone-associated DNA fragments in oligonucleosomes at 0.1 uM after 24 hrs by ELISA; assay type: functional, cell-based; in short: as §3
SK-OV-3 [24] = assay: Cell cycle arrest in human SKOV3 cells assessed as accumulation of cells at G2/M phase at 0.1 to 1 uM after 24 hrs by propidium iodide staining-based FACS analysis; assay type: functional; in short: as §6
HeLa [25] = assay: Induction of apoptosis in human HeLa cells assessed as increase in histone-associated DNA fragments in oligonucleosomes at 0.1 uM after 24 hrs by ELISA; assay type: functional, cell-based; in short: as §3
HaCaT [26] = assay: Induction of apoptosis in human HaCaT cells assessed as increase in histone-associated DNA fragments in mononucleosomes at 0.1 uM after 24 hrs by ELISA; assay type: cell-based; in short: as §5
A549 = assay: Cytotoxicity against human A549 cells after 48 hrs by MTT assay; assay type: functional, cell-based; conditions: A549, 48 h
MDA-MB-231 [27] = assay: Cell cycle arrest in human MDA-MB-231 cells assessed as accumulation of cells at G2/M phase at 0.1 to 1 uM after 24 hrs by propidium iodide staining-based FACS analysis; assay type: functional; in short: as §6
MDA-MB-231 [28] = assay: Cytotoxicity against human MDA-MB-231 cells after 48 hrs by MTT assay; assay type: functional, cell-based; conditions: MDA-MB-231, 48 h; in short: as §2
HaCaT [29] = assay: Induction of apoptosis in human HaCaT cells after 24 hrs by FITC Annexin V/propidium iodide staining-based FACScan flow cytometric analysis; assay type: cell-based; in short: as §1
MDA-MB-231 [30] = assay: Induction of apoptosis in human MDA-MB-231 cells assessed as increase in histone-associated DNA fragments in mononucleosomes at 0.1 uM after 24 hrs by ELISA; assay type: functional, cell-based; in short: as §3
MCF7 [31] = assay: Induction of apoptosis in human MCF7 cells assessed as increase in histone-associated DNA fragments in oligonucleosomes at 0.1 uM after 24 hrs by ELISA; assay type: functional, cell-based; in short: as §3
MCF7 [32] = assay: Cytotoxicity against human MCF7 cells after 48 hrs by MTT assay; assay type: functional, cell-based; conditions: MCF7, 48 h; in short: as §2
Tubulin [33] = assay: Inhibition of tubulin polymerization in human HaCaT cells assessed as perturbation in cytoskeleton structure at 1 uM after 24 hrs by ELISA; assay type: cell-based
SK-OV-3 [34] = assay: Cytotoxicity against human SKOV3 cells after 48 hrs by MTT assay; assay type: functional, cell-based; conditions: SK-OV-3, 48 h; in short: as §2
A-431 [35] = assay: Induction of apoptosis in human A431 cells assessed as increase in histone-associated DNA fragments in mononucleosomes at 0.1 uM after 24 hrs by ELISA; assay type: functional, cell-based; in short: as §3

COc1ccc(/C=C\c2cc(OC)c(OC)c(OC)c2)cc1O [COMBRETASTATIN A4]
Activity (A-431 [1]): Dose-dependent effect
IC50 (HeLa [2]): 110 nM
IC50 [3]: 9 nM
Activity (SK-OV-3 [4]): Active
IC50 (HaCaT [5]): 190 nM
Activity (MDA-MB-231 [6]): Dose-dependent effect
inhibition (INH) (Tubulin [7]): Active
Activity (SK-OV-3 [8]): Active
IC50 [9]: 2720 nM
Activity (HeLa [10]): Active
Activity (HaCaT [11]): Toxic
Activity (HaCaT [12]): Toxic
Activity (MCF7 [13]): Active
Activity (A-431 [14]): Active
Activity (MCF7 [15]): Dose-dependent effect
Activity (HeLa [16]): Dose-dependent effect
inhibition (INH) (Tubulin [17]): Active
IC50 (A-431 [18]): 250 nM
inhibition (INH) (Tubulin [19]): Active
Activity (A-431 [20]): Active
Activity (MCF7 [21]): Active
Activity (SK-OV-3 [22]): Dose-dependent effect
Activity (MDA-MB-231 [23]): Active
Activity (SK-OV-3 [24]): Active
Activity (HeLa [25]): Active
Activity (HaCaT [26]): Toxic
IC50 (A549): > 20000 nM
Activity (MDA-MB-231 [27]): Active
IC50 (MDA-MB-231 [28]): 560 nM
Activity (HaCaT [29]): Dose-dependent effect
Activity (MDA-MB-231 [30]): Active
Activity (MCF7 [31]): Active
IC50 (MCF7 [32]): 170 nM
inhibition (INH) (Tubulin [33]): Active
IC50 (SK-OV-3 [34]): 380 nM
Activity (A-431 [35]): Active
